# Assay results from ChEMBL document CHEMBL5303300, “EUbOPEN Chemogenomics Library - Multiplex” (2023).
# Values joined by “and” are separate entries in the source; they are usually repeats but may differ in a detail not shown here. Equal entries are not always repeated.
# Legend:
# Type in all cases: toxicity, cell-based
# [1] = tested on: Fibroblast; test: Multiplex assay against human fibroblast; conditions: number of replicates 2
# How it was run: (§1)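 On a CQ1 microscope at 37°C and 5% CO2, live cells were imaged after compound addition. They had been stained at seeding with Hoechst33342, BioTracker Green Microtubule Cytoskeleton Dye, MitoTracker Red and Annexin V Alexa Fluor 680. CellPathfinder machine-learning gating assigned cells to Hoechst high-intensity objects or normal cells, normal cells to healthy, pyknosed or fragmented nuclei, and pyknosed cells to mitotic or apoptotic. Tubulin, mitochondrial-mass and membrane-permeability phenotypes are per cents of healthy-nucleus cells.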
# [2] = tested on: HEK-293T; test: Multiplex assay against HEK293T; conditions: human, number of replicates 2; how it was run: as §1
# [3] = tested on: U2OS; test: Multiplex assay against U2OS; conditions: human, number of replicates 2; how it was run: as §1
# [4] = 12 h, 1 µM, compound concentration 1 uM
# [5] = 12 h, 10 µM, compound concentration 10 uM
# [6] = 24 h, 1 µM, compound concentration 1 uM
# [7] = 24 h, 10 µM, compound concentration 10 uM
# [8] = 48 h, 1 µM, compound concentration 1 uM
# [9] = 48 h, 10 µM, compound concentration 10 uM
compound,measurement,setting,value
COC(=O)c1ccc2c(c1)NC(=O)/C2=C(\Nc1ccc(-c2nccn2C)cc1)c1ccccc1,Population Apoptotic (%),[1]; [4],35% and 43%
same,Population Fragmented Nuclei (%),[1]; [4],10% and 29%
same,Population Healthy Nuclei (%),[1]; [4],72% and 51%
same,Population Hoechst High Intensity Objects (%),[1]; [4],0%
same,Population Membrane Permeable-Phenotype (%),[1]; [4],2% and 1%
same,Population Mitochondria Different-Phenotype (%),[1]; [4],1% and 3%
same,Population Mitotic Cells (%),[1]; [4],64% and 56%
same,Population Normal (%),[1]; [4],99%
same,Population Pyknosed Nuclei (%),[1]; [4],17% and 19%
same,Population Tubulin-Different-Phenotype (%),[1]; [4],7% and 9%
same,Total Cell Count,[1]; [4],195 and 242
same,Population Apoptotic (%),[1]; [5],50% and 45%
same,Population Fragmented Nuclei (%),[1]; [5],21% and 17%
same,Population Healthy Nuclei (%),[1]; [5],59% and 62%
same,Population Hoechst High Intensity Objects (%),[1]; [5],0%
same,Population Membrane Permeable-Phenotype (%),[1]; [5],13% and 9%
same,Population Mitochondria Different-Phenotype (%),[1]; [5],2%
same,Population Mitotic Cells (%),[1]; [5],50% and 54%
same,Population Normal (%),[1]; [5],100% and 99%
same,Population Pyknosed Nuclei (%),[1]; [5],18% and 19%
same,Population Tubulin-Different-Phenotype (%),[1]; [5],67% and 56%
same,Total Cell Count,[1]; [5],317 and 270
same,Population Apoptotic (%),[1]; [6],64% and 60%
same,Population Healthy Nuclei (%),[1]; [6],74% and 53%
same,Population Hoechst High Intensity Objects (%),[1]; [6],0%
same,Population Membrane Permeable-Phenotype (%),[1]; [6],3%
same,Population Mitochondria Different-Phenotype (%),[1]; [6],0%
same,Population Mitotic Cells (%),[1]; [6],35% and 39%
same,Population Normal (%),[1]; [6],99%
same,Population Pyknosed Nuclei (%),[1]; [6],15% and 14%
same,Population Tubulin-Different-Phenotype (%),[1]; [6],11% and 8%
same,Total Cell Count,[1]; [6],180 and 255
same,Population Apoptotic (%),[1]; [7],70% and 67%
same,Population Fragmented Nuclei (%),[1]; [7],24%
same,Population Healthy Nuclei (%),[1]; [7],59% and 54%
same,Population Hoechst High Intensity Objects (%),[1]; [7],0%
same,Population Membrane Permeable-Phenotype (%),[1]; [7],5% and 6%
same,Population Mitochondria Different-Phenotype (%),[1]; [7],8% and 6%
same,Population Mitotic Cells (%),[1]; [7],29% and 32%
same,Population Normal (%),[1]; [7],99%
same,Population Pyknosed Nuclei (%),[1]; [7],16% and 21%
same,Population Tubulin-Different-Phenotype (%),[1]; [7],60% and 43%
same,Total Cell Count,[1]; [7],317 and 264
same,Population Apoptotic (%),[1]; [8],48% and 73%
same,Population Healthy Nuclei (%),[1]; [8],69% and 56%
same,Population Hoechst High Intensity Objects (%),[1]; [8],0%
same,Population Membrane Permeable-Phenotype (%),[1]; [8],1% and 3%
same,Population Mitochondria Different-Phenotype (%),[1]; [8],0%
same,Population Mitotic Cells (%),[1]; [8],51% and 26%
same,Population Normal (%),[1]; [8],100% and 99%
same,Population Pyknosed Nuclei (%),[1]; [8],20% and 9%
same,Population Tubulin-Different-Phenotype (%),[1]; [8],3% and 8%
same,Total Cell Count,[1]; [8],182 and 256
same,Population Apoptotic (%),[1]; [9],84% and 86%
same,Population Fragmented Nuclei (%),[1]; [9],22% and 26%
same,Population Healthy Nuclei (%),[1]; [9],62% and 56%
same,Population Hoechst High Intensity Objects (%),[1]; [9],0% and 1%
same,Population Membrane Permeable-Phenotype (%),[1]; [9],5% and 6%
same,Population Mitochondria Different-Phenotype (%),[1]; [9],5% and 9%
same,Population Mitotic Cells (%),[1]; [9],15% and 13%
same,Population Normal (%),[1]; [9],100% and 98%
same,Population Pyknosed Nuclei (%),[1]; [9],14% and 17%
same,Population Tubulin-Different-Phenotype (%),[1]; [9],45% and 38%
same,Total Cell Count,[1]; [9],302 and 261
same,Population Apoptotic (%),[2]; [4],50% and 35%
same,Population Fragmented Nuclei (%),[2]; [4],3% and 2%
same,Population Healthy Nuclei (%),[2]; [4],86%
same,Population Hoechst High Intensity Objects (%),[2]; [4],4%
same,Population Membrane Permeable-Phenotype (%),[2]; [4],4% and 3%
same,Population Mitochondria Different-Phenotype (%),[2]; [4],20% and 17%
same,Population Mitotic Cells (%),[2]; [4],49% and 64%
same,Population Normal (%),[2]; [4],95%
same,Population Pyknosed Nuclei (%),[2]; [4],10% and 11%
same,Population Tubulin-Different-Phenotype (%),[2]; [4],52% and 51%
same,Total Cell Count,[2]; [4],677 and 686
same,Population Apoptotic (%),[2]; [5],53% and 62%
same,Population Fragmented Nuclei (%),[2]; [5],2% and 4%
same,Population Healthy Nuclei (%),[2]; [5],83% and 81%
same,Population Hoechst High Intensity Objects (%),[2]; [5],10% and 11%
same,Population Membrane Permeable-Phenotype (%),[2]; [5],6% and 5%
same,Population Mitochondria Different-Phenotype (%),[2]; [5],37% and 38%
same,Population Mitotic Cells (%),[2]; [5],46% and 37%
same,Population Normal (%),[2]; [5],89% and 88%
same,Population Pyknosed Nuclei (%),[2]; [5],13% and 14%
same,Population Tubulin-Different-Phenotype (%),[2]; [5],88% and 93%
same,Total Cell Count,[2]; [5],504 and 530
same,Population Apoptotic (%),[2]; [6],30% and 31%
same,Population Fragmented Nuclei (%),[2]; [6],5% and 3%
same,Population Healthy Nuclei (%),[2]; [6],87% and 88%
same,Population Hoechst High Intensity Objects (%),[2]; [6],6% and 7%
same,Population Membrane Permeable-Phenotype (%),[2]; [6],4% and 1%
same,Population Mitochondria Different-Phenotype (%),[2]; [6],8% and 5%
same,Population Mitotic Cells (%),[2]; [6],69% and 68%
same,Population Normal (%),[2]; [6],93% and 92%
same,Population Pyknosed Nuclei (%),[2]; [6],6% and 8%
same,Population Tubulin-Different-Phenotype (%),[2]; [6],35% and 36%
same,Total Cell Count,[2]; [6],1123 and 936
same,Population Apoptotic (%),[2]; [7],55% and 74%
same,Population Fragmented Nuclei (%),[2]; [7],6% and 5%
same,Population Healthy Nuclei (%),[2]; [7],79% and 80%
same,Population Hoechst High Intensity Objects (%),[2]; [7],9% and 11%
same,Population Membrane Permeable-Phenotype (%),[2]; [7],3% and 4%
same,Population Mitochondria Different-Phenotype (%),[2]; [7],27% and 38%
same,Population Mitotic Cells (%),[2]; [7],44% and 25%
same,Population Normal (%),[2]; [7],90% and 88%
same,Population Pyknosed Nuclei (%),[2]; [7],13% and 14%
same,Population Tubulin-Different-Phenotype (%),[2]; [7],81% and 89%
same,Total Cell Count,[2]; [7],660 and 604
same,Population Apoptotic (%),[2]; [8],28% and 24%
same,Population Fragmented Nuclei (%),[2]; [8],12% and 9%
same,Population Healthy Nuclei (%),[2]; [8],84% and 87%
same,Population Hoechst High Intensity Objects (%),[2]; [8],9%
same,Population Membrane Permeable-Phenotype (%),[2]; [8],4% and 3%
same,Population Mitochondria Different-Phenotype (%),[2]; [8],0% and 1%
same,Population Mitotic Cells (%),[2]; [8],72% and 75%
same,Population Normal (%),[2]; [8],90%
same,Population Pyknosed Nuclei (%),[2]; [8],2% and 3%
same,Population Tubulin-Different-Phenotype (%),[2]; [8],12% and 19%
same,Total Cell Count,[2]; [8],2887 and 2005
same,Population Apoptotic (%),[2]; [9],46% and 56%
same,Population Fragmented Nuclei (%),[2]; [9],11% and 8%
same,Population Healthy Nuclei (%),[2]; [9],83% and 85%
same,Population Hoechst High Intensity Objects (%),[2]; [9],11%
same,Population Membrane Permeable-Phenotype (%),[2]; [9],5% and 4%
same,Population Mitochondria Different-Phenotype (%),[2]; [9],10% and 22%
same,Population Mitotic Cells (%),[2]; [9],53% and 43%
same,Population Normal (%),[2]; [9],88%
same,Population Pyknosed Nuclei (%),[2]; [9],5% and 6%
same,Population Tubulin-Different-Phenotype (%),[2]; [9],64% and 85%
same,Total Cell Count,[2]; [9],1119 and 790
same,Population Healthy Nuclei (%),[3]; [4],70% and 88%
same,Population Hoechst High Intensity Objects (%),[3]; [4],0%
same,Population Membrane Permeable-Phenotype (%),[3]; [4],12% and 2%
same,Population Mitochondria Different-Phenotype (%),[3]; [4],4% and 0%
same,Population Mitotic Cells (%),[3]; [4],100% and 64%
same,Population Normal (%),[3]; [4],100%
same,Population Pyknosed Nuclei (%),[3]; [4],2% and 8%
same,Population Tubulin-Different-Phenotype (%),[3]; [4],54% and 83%
same,Population Apoptotic (%),[3]; [5],50% and 68%
same,Population Healthy Nuclei (%),[3]; [5],43% and 77%
same,Population Hoechst High Intensity Objects (%),[3]; [5],0%
same,Population Membrane Permeable-Phenotype (%),[3]; [5],25% and 15%
same,Population Mitochondria Different-Phenotype (%),[3]; [5],7% and 20%
same,Population Mitotic Cells (%),[3]; [5],50% and 31%
same,Population Normal (%),[3]; [5],100%
same,Population Pyknosed Nuclei (%),[3]; [5],16% and 15%
same,Population Tubulin-Different-Phenotype (%),[3]; [5],55% and 43%
same,Total Cell Count,[3]; [5],62 and 186
same,Population Apoptotic (%),[3]; [6],84% and 57%
same,Population Healthy Nuclei (%),[3]; [6],91% and 65%
same,Population Hoechst High Intensity Objects (%),[3]; [6],0%
same,Population Membrane Permeable-Phenotype (%),[3]; [6],2% and 11%
same,Population Mitochondria Different-Phenotype (%),[3]; [6],0% and 5%
same,Population Mitotic Cells (%),[3]; [6],15% and 42%
same,Population Normal (%),[3]; [6],100%
same,Population Pyknosed Nuclei (%),[3]; [6],5% and 13%
same,Population Tubulin-Different-Phenotype (%),[3]; [6],79% and 44%
same,Population Apoptotic (%),[3]; [7],58% and 68%
same,Population Healthy Nuclei (%),[3]; [7],42% and 74%
same,Population Hoechst High Intensity Objects (%),[3]; [7],0%
same,Population Membrane Permeable-Phenotype (%),[3]; [7],22% and 10%
same,Population Mitochondria Different-Phenotype (%),[3]; [7],27% and 31%
same,Population Mitotic Cells (%),[3]; [7],41% and 31%
same,Population Normal (%),[3]; [7],100%
same,Population Pyknosed Nuclei (%),[3]; [7],23% and 20%
same,Population Tubulin-Different-Phenotype (%),[3]; [7],50% and 52%
same,Population Apoptotic (%),[3]; [8],50% and 62%
same,Population Healthy Nuclei (%),[3]; [8],71% and 90%
same,Population Hoechst High Intensity Objects (%),[3]; [8],0%
same,Population Membrane Permeable-Phenotype (%),[3]; [8],5% and 2%
same,Population Mitochondria Different-Phenotype (%),[3]; [8],3% and 0%
same,Population Mitotic Cells (%),[3]; [8],50% and 37%
same,Population Normal (%),[3]; [8],100%
same,Population Pyknosed Nuclei (%),[3]; [8],9% and 5%
same,Population Tubulin-Different-Phenotype (%),[3]; [8],58% and 86%
same,Population Apoptotic (%),[3]; [9],93% and 88%
same,Population Healthy Nuclei (%),[3]; [9],40% and 72%
same,Population Hoechst High Intensity Objects (%),[3]; [9],3% and 0%
same,Population Membrane Permeable-Phenotype (%),[3]; [9],27% and 11%
same,Population Mitochondria Different-Phenotype (%),[3]; [9],40% and 21%
same,Population Mitotic Cells (%),[3]; [9],6% and 11%
same,Population Normal (%),[3]; [9],96% and 99%
same,Population Pyknosed Nuclei (%),[3]; [9],27% and 21%
same,Population Tubulin-Different-Phenotype (%),[3]; [9],59% and 40%
